Assay results: ChEMBL document CHEMBL4680237, “In situ click chemistry-based rapid discovery of novel HIV-1 NNRTIs by exploiting the hydrophobic channel and tolerant regions of NNIBP” (Eur J Med Chem, 2020)

Experiments:
[1] = target: Human immunodeficiency virus type 1 reverse transcriptase (Human immunodeficiency virus 1) (UniProt Q72547); experiment: Inhibition of HIV-1 reverse transcriptase assessed as reduction in biotin-dUTP incorporation in to cDNA chain at 0.267 uM in presence of DIG-dUTP, biotin-dUTP and dTTP measured after 1 hr by ELISA relative to control
How it was run: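 ELISA for HIV-1 RT: enzyme with reconstituted template, DIG-dUTP, biotin-dUTP and dTTP in buffer ± inhibitor, 1 h at 37°C. Product captured on streptavidin-coated plate 2 h at 37°C, then anti-DIG-POD 1 h at 37°C, ABTS substrate, OD405. % inhibition calculated from OD with/without inhibitor and without RT.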

[2] = Selectivity index, ratio of CC50 for cytotoxicity against human MT4 cells to EC50 for antiviral activity against HIV1 3B infected in human MT4 cells; type: toxicity, cell-based; details: read-out: Ratio CC50/EC50
How it was run: (§1)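 SI computed as CC50 in mock-infected MT-4 cells divided by EC50 against the given HIV-1 strain, both from the 5-day MTT assay.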

[3] = Cytotoxicity against human MT4 cells assessed as reduction in cell viability after 5 days by MTT assay; type: cell-based; details: time 5 day
How it was run: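 Mock-infected MT-4 cells (6×10^5 cells/mL) were run in parallel with serial 5-fold compound dilutions in triplicate wells. After 5 days, viability was read by MTT (540/690 nm) as the median of three wells. CC50 is the concentration reducing OD540 of the mock-infected control by 50%.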

[4] = system: Human immunodeficiency virus 1; experiment: Antiviral activity against HIV1 RES056 infected in human MT4 cells assessed as reduction in virus-induced cell death incubated for 5 days by MTT assay; type: functional, organism-based; details: Human immunodeficiency virus 1, RES056, MT4, 120 h
How it was run: (§2)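 MT-4 cells (6×10^5 cells/mL) infected with HIV-1 at 100-300 CCID50; serial 5-fold compound dilutions added at infection, triplicate wells. After 5 days, viability was read by MTT at 540 and 690 nm, using the median absorbance of three wells.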

[5] = Selectivity index, ratio of CC50 for cytotoxicity against human MT4 cells to EC50 for antiviral activity against HIV1 RES056 infected in human MT4 cells; type: toxicity, cell-based; details: read-out: Ratio CC50/EC50; how it was run: as §1
[6] = system: Human immunodeficiency virus 1; experiment: Antiviral activity against HIV1 3B infected in human MT4 cells assessed as reduction in virus-induced cell death incubated for 5 days by MTT assay; type: functional, organism-based; details: Human immunodeficiency virus 1, 3B, MT4, 120 h
How it was run: as §2, with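 “three wells. EC50 is the concentration giving 50% protection against virus cytopathic effect.” for “three wells.”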

Molecule `Cc1cc(C#N)cc(C)c1Oc1nc(NC2CCN(Cc3ccc(S(N)(=O)=O)cc3)CC2)nc2ccsc12` has an inhibition [1] of 44%, a selectivity ratio [2] of over 159000 and a CC50 at 120 h [3] of over 227000 nM. It also gave an EC50 [4] of 30.6 nM and a selectivity ratio [5] of over 7420.
In the case of `Cc1cc(C#N)cc(C)c1Oc1nc(NCCc2cn(Cc3ccccc3Cl)nn2)nc2ccsc12`, the inhibition [1] is reported as 75.6%.
`Cc1cccc(Cn2cc(CCNc3nc(Oc4c(C)cc(C#N)cc4C)c4sccc4n3)nn2)c1` showed an inhibition [1] of 91.8%.
Work on `Cc1cc(-c2cn(Cc3ccc(Cl)cc3)nn2)cc(C)c1Oc1nc(NC2CCN(Cc3ccc(S(N)(=O)=O)cc3)CC2)nc2ccsc12` yielded an inhibition [1] of 70.8%, a selectivity ratio [2] of 108 and an EC50 [6] of 31.3 nM. For the same molecule, the CC50 at 120 h [3] was 3390 nM, the EC50 [4] was over 3400 nM and the selectivity ratio [5] was under 1.
Work on `Cc1cc(C#N)cc(C)c1Oc1nc(NC2CCN(Cc3cn(Cc4ccc(C#N)cc4)nn3)CC2)nc2ccsc12` yielded a selectivity ratio [2] of 525, an EC50 [6] of 209 nM and a CC50 at 120 h [3] of 110000 nM. It also gave an EC50 [4] of 18100 nM and a selectivity ratio [5] of 6.
`Cc1cc(C#N)cc(C)c1Oc1nc(NCCc2cn(Cc3ccc(C(N)=O)cc3)nn2)nc2ccsc12` showed an inhibition [1] of 71.1%.
With `Cc1cc(C#N)cc(C)c1Oc1nc(NC2CCN(Cc3cn([C@H]4C[C@H](n5cc(C)c(=O)[nH]c5=O)O[C@@H]4CO)nn3)CC2)nc2ccsc12` the inhibition [1] was 57.1%, the selectivity ratio [2] was 1800 and the EC50 [6] was 82.9 nM. For the same molecule, the CC50 at 120 h [3] was 149000 nM, the EC50 [4] was 10600 nM and the selectivity ratio [5] was 14.
Work on `Cc1ccccc1Cn1cc(CN2CCC(Nc3nc(Oc4c(C)cc(C#N)cc4C)c4sccc4n3)CC2)nn1` yielded an inhibition [1] of 44.8%.
For `Cc1cc(C#N)cc(C)c1Oc1nc(NC2CCN(Cc3cn(Cc4ccc(C(N)=O)cc4)nn3)CC2)nc2ccsc12`, the inhibition [1] was 66.6%, the selectivity ratio [2] was over 64100 and the EC50 [6] was 3.28 nM. The CC50 at 120 h [3] was over 210000 nM, the EC50 [4] was 481 nM and the selectivity ratio [5] was over 437.
Molecule `Cc1cc(-c2cn(CCc3ccsc3)nn2)cc(C)c1Oc1nc(NC2CCN(Cc3ccc(S(N)(=O)=O)cc3)CC2)nc2ccsc12` has an inhibition [1] of 72.5%, a selectivity ratio [2] of 552 and an EC50 [6] of 21.1 nM. The CC50 at 120 h [3] was 11700 nM, the EC50 [4] was 6190 nM and the selectivity ratio [5] was 1.88.
For `Cc1cc(C#N)cc(C)c1Oc1nc(NC2CCN(Cc3cn(Cc4ccccc4C#N)nn3)CC2)nc2ccsc12`, the inhibition [1] was 50.3%, the selectivity ratio [2] was 2440 and the EC50 [6] was 6.64 nM. For the same molecule, the CC50 at 120 h [3] was 16200 nM, the EC50 [4] was 2910 nM and the selectivity ratio [5] was 6.
In the case of `Cc1cc(C#N)cc(C)c1Oc1nc(NCCc2cn(CC(=O)N3CCOCC3)nn2)nc2ccsc12`, the inhibition [1] is reported as 86.7%.
For `Cc1cc(C#N)cc(C)c1Oc1nc(NC2CCN(C(=O)c3cn(CC(=O)N4CCOCC4)nn3)CC2)nc2ccsc12`, the inhibition [1] was 71.8%.
Work on `Cc1ccnc2c1NC(=O)c1cccnc1N2C1CC1` [NEVIRAPINE] yielded a selectivity ratio [2] of over 58, an EC50 [6] of 163 nM and a CC50 at 120 h [3] of over 9510 nM. For the same molecule, the EC50 [4] was over 9510 nM.
`Cc1cc(C#N)cc(C)c1Oc1nc(NC2CCN(Cc3cn(Cc4ccc(S(N)(=O)=O)cc4)nn3)CC2)nc2ccsc12` gave an inhibition [1] of 42%, a selectivity ratio [2] of 3880 and an EC50 [6] of 5.35 nM. For the same molecule, the CC50 at 120 h [3] was 20700 nM, the EC50 [4] was 670 nM and the selectivity ratio [5] was 31.
Work on `O=C1Nc2ccc(Cl)cc2[C@@](C#CC2CC2)(C(F)(F)F)O1` [EFAVIRENZ] yielded an EC50 [6] of 4.7 nM and a CC50 at 120 h [3] of over 6380 nM.
With `Cc1cc(C#N)cc(C)c1Oc1nc(NC2CCN(C(=O)c3cn(CC(=O)Nc4ccccc4)nn3)CC2)nc2ccsc12` the inhibition [1] was 80.2%.
`Cc1cc(C#N)cc(C)c1Oc1nc(NCCc2cn(Cc3ccccc3[N+](=O)[O-])nn2)nc2ccsc12` showed an inhibition [1] of 89.1%.
With `Cc1cc(C#N)cc(C)c1Oc1nc(NC2CCN(Cc3cn(CC(=O)N4CCOCC4)nn3)CC2)nc2ccsc12` the inhibition [1] was 69.7%, the selectivity ratio [2] was over 48500 and the EC50 [6] was 4.38 nM. The CC50 at 120 h [3] was over 212000 nM, the EC50 [4] was 4460 nM and the selectivity ratio [5] was over 48.
Work on `Cc1cc(C#N)cc(C)c1Oc1nc(NC2CCN(Cc3cn(Cc4ccccc4[N+](=O)[O-])nn3)CC2)nc2ccsc12` yielded an inhibition [1] of 51.9%, a selectivity ratio [2] of 1250 and an EC50 [6] of 6.12 nM. The CC50 at 120 h [3] was 7660 nM, the EC50 [4] was 1170 nM and the selectivity ratio [5] was 7.
Molecule `Cc1ccc(Cn2cc(CN3CCC(Nc4nc(Oc5c(C)cc(C#N)cc5C)c5sccc5n4)CC3)nn2)cc1` has an inhibition [1] of 46.1%, a selectivity ratio [2] of 650 and an EC50 [6] of 7.26 nM. It also gave a CC50 at 120 h [3] of 4720 nM, an EC50 [4] of over 4720 nM and a selectivity ratio [5] of under 1.
With `Cc1cc(C#N)cc(C)c1Oc1nc(NCCc2cn(Cc3ccc(S(N)(=O)=O)cc3)nn2)nc2ccsc12` the inhibition [1] was 72.4%.
Work on `Cc1cc(C#N)cc(C)c1Oc1nc(Nc2ccc(C#N)cc2)nc(N)c1Br` [ETRAVIRINE] yielded an inhibition [1] of 32.7%, a selectivity ratio [2] of over 889 and an EC50 [6] of 5.1 nM. It also gave a CC50 at 120 h [3] of over 4590 nM and a selectivity ratio [5] of over 101.
`Cc1cc(C#N)cc(C)c1Oc1nc(NC2CCN(Cc3cn(CC(=O)Nc4ccc(S(C)(=O)=O)cc4)nn3)CC2)nc2ccsc12` gave an inhibition [1] of 60.1%, a selectivity ratio [2] of 2970 and an EC50 [6] of 6.66 nM. It also gave a CC50 at 120 h [3] of 19800 nM, an EC50 [4] of 1990 nM and a selectivity ratio [5] of 10.
Work on `Cc1cc(-c2cn(CC(=O)N3CCCC3)nn2)cc(C)c1Oc1nc(NC2CCN(Cc3ccc(S(N)(=O)=O)cc3)CC2)nc2ccsc12` yielded an inhibition [1] of 74%, a selectivity ratio [2] of 682 and an EC50 [6] of 25.8 nM. The CC50 at 120 h [3] was 17600 nM, the EC50 [4] was 6050 nM and the selectivity ratio [5] was 3.
`Cc1ccccc1Cn1cc(C(=O)N2CCC(Nc3nc(Oc4c(C)cc(C#N)cc4C)c4sccc4n3)CC2)nn1` gave an inhibition [1] of 75.8%.
